According to the array DNA melting data of Ke et al. (doi:10.1101/2024.01.08.574731):

How the values were obtained:
[1] = folding enthalpy; higher = less favourable; fluorescence melt of hairpins on a sequencing array, two-state fit; settings: sodium 0.088 M
Method in brief: (§1)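 Folding enthalpy and melting temperature were estimated with bootstrapped two-state fits and combined across four replicates by inverse-variance weighting, with fitted temperatures raised by 9.35 °C to match UV melts. The data were Cy3 fluorescence of library hairpins, with annealed Cy3 and quencher oligos, on a sequenced MiSeq flow cell in 50 mM Na-HEPES pH 8.0, 25 mM NaCl, imaged in 2.5 °C steps up to 60 °C and normalised to pre-quench Cy3 and control constructs.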

[2] = melting temperature; fluorescence melt of hairpins on a sequencing array, two-state fit, raised by 9.35 °C to match UV melts; settings: sodium 0.088 M
Method in brief: as §1

Sequence	folding enthalpy [1]	Tm [2]
GATCGGGCAACCGATC ((((((....))))))	-34.4 kcal/mol	65.4 °C
GCATTAGGAAACTAGTGC (((.(((....))).)))	-28.6 kcal/mol	40.9 °C
GCCGAGCGAAAGCCCCGC ((.(.((....)).).))	-12.1 kcal/mol	32.2 °C
GATCTTTACCAAGATC ((((((....))))))	-29.9 kcal/mol	42 °C
GATCCATACCTGGATC ((((((....))))))	-36.8 kcal/mol	52.1 °C
GCTAACGAAAGTTGTAGC ((((((....)))..)))	-20.6 kcal/mol	38.3 °C
GTAAAGGAAACTTTAC ((((((....))))))	-32.6 kcal/mol	40.6 °C
GCTATGCGAAAGCGTGGC ((.(.((....)).).))	-26.1 kcal/mol	53.5 °C
GATCACTCAAGTGATC ((((((....))))))	-49.2 kcal/mol	57 °C
GTTGCCGGAAACGGTGAC ((..(((....)))..))	-22.8 kcal/mol	47.8 °C
GGGTAACGAAAGTTCCC (((.(((....))))))	-24.4 kcal/mol	50.1 °C
GGGTTTGGAAACAAATCC ((.((((....)))).))	-39.6 kcal/mol	47.4 °C
GCATGCGAAAGCACATGC ((((((....)))..)))	-19 kcal/mol	51 °C
GCACGAGGAAACCCGTGC (((((.(....).)))))	-45.2 kcal/mol	58.2 °C
GTTGTTGCGAAAGCAAAC (((..(((....))))))	-21.7 kcal/mol	53.1 °C
GGTCTCGAAAGAGGGACC ((((((....)))..)))	-22.4 kcal/mol	44 °C
GTAGGTCGAAAGACTTAC (((.(((....))).)))	-27.3 kcal/mol	47.9 °C
GCTGCCGAAAGGCCCAGC ((((((....)))..)))	-12.2 kcal/mol	35.8 °C
GCGATGGATCGC ((((....))))	-22.8 kcal/mol	52.8 °C
GCGTCAGCACGC ((((....))))	-8.99 kcal/mol	61.9 °C
GTGACCTCGAAAGAGCAC (((..(((....))))))	-14.8 kcal/mol	30.9 °C
GACCCTGGAAACGGGGTC (((((.(....).)))))	-40.3 kcal/mol	57.6 °C
GATGAGGCGAAAGCCATC (((..(((....))))))	-13.1 kcal/mol	36.3 °C
GGCAATCGAAAGATGCC (((.(((....))))))	-40.3 kcal/mol	56.5 °C

Sequence	folding enthalpy [1]	Tm [2]
GTGTCTACGAAAGTACAC (((..(((....))))))	-13.2 kcal/mol	38.5 °C
GATCCAACCGTGGATC ((((((....))))))	-30.3 kcal/mol	49.8 °C
GCTACGGGAAACCGTAAC (.(((((....))))).)	-13.7 kcal/mol	36.1 °C
GGGTCAGGAAACTAACCC ((((.((....)).))))	-25.4 kcal/mol	38.2 °C
GAACATGGAAACGTGTTC (((((.(....).)))))	-40.1 kcal/mol	44.8 °C
CGGACGGAAACGTACCG ((((((....))).)))	-24.2 kcal/mol	47.5 °C
GCCTGCGGAAACGCAGAC (.(((((....))))).)	-12.1 kcal/mol	50 °C
GCAATGCGAAAGCATGC (((.(((....))))))	-22.9 kcal/mol	63 °C
GAGTTGGGAAACCAGCTC (((.(((....))).)))	-34.7 kcal/mol	48.9 °C
GATCTACGCATAGATC ((((((....))))))	-28.5 kcal/mol	42.7 °C
GAATCCGAAAGGAACTTC ((((((....)))..)))	-13.1 kcal/mol	33.1 °C
GATCAGGGGCTGATC ((((((...))))))	-27.4 kcal/mol	47.5 °C
CGCCATCGGAAACGAGCG (((..(((....))))))	-18.1 kcal/mol	37 °C
GTCAACGGAAACGTTGGC (.(((((....))))).)	-32.5 kcal/mol	54.9 °C
GCTGAGAAATCAGC (((((....)))))	-28.4 kcal/mol	53.2 °C
GTGAGCGGAAACGTTCAC ((((.((....)).))))	-41.2 kcal/mol	52.8 °C
GCGTCGCCACGC ((((....))))	-15.9 kcal/mol	53.7 °C
GGACTCGGAAACGGGTTC (.((.((....)).)).)	-25.7 kcal/mol	40.2 °C
GCGATGGGAAACCGTTGC ((.(.((....)).).))	-28.8 kcal/mol	42.7 °C
GCGTAATCACGC ((((....))))	-21.9 kcal/mol	52.7 °C
GTGATAGGAAACCATCAC (((((.(....).)))))	-34.9 kcal/mol	39.3 °C
GCACTGCGAAAGCGGAGC ((.(.((....)).).))	-19.8 kcal/mol	49.9 °C
GCACTGAAAAGTGC (((((....)))))	-35.1 kcal/mol	61 °C
GGTACTGGAAACGGTATC (.(((.(....).))).)	-13 kcal/mol	27.7 °C

Sequence	folding enthalpy [1]	Tm [2]
GAGATCCGAAAGGACCTC (((.(((....))).)))	-28.4 kcal/mol	47.1 °C
GTGTTAGGAAACTGACAC ((((.((....)).))))	-33.8 kcal/mol	46.1 °C
GAGCTGGGAAACCAGTTC ((.((((....)))).))	-24.4 kcal/mol	47.4 °C
GGGTAACCGAAAGGTCCC (((..(((....))))))	-18 kcal/mol	45.8 °C
GGCAGGCGAAAGCCCGCC (((.(((....))).)))	-22.8 kcal/mol	66.2 °C
GATCCGTCACCGGATC ((((((....))))))	-41.6 kcal/mol	57.2 °C
GACTGAGGAAACCCAGTC (((((.(....).)))))	-33.7 kcal/mol	44.8 °C
GATCGAGGAAACTCGGTC ((.((((....)))).))	-30.4 kcal/mol	50.5 °C
GTGCTGACGAAAGTCCAC (((..(((....))))))	-11.9 kcal/mol	40.8 °C
GATCGTCTAAACGATC ((((((....))))))	-43 kcal/mol	56.1 °C
GCGACGGGAAACTGTCGC (((((.(....).)))))	-35.9 kcal/mol	67.6 °C
GCGAGCGAAAGCTTTCGC ((((((....)))..)))	-13.2 kcal/mol	50.3 °C
GATCGAGACCTCGATC ((((((....))))))	-44.3 kcal/mol	56.7 °C
GCCGCGCGAAAGCCCCGC ((.(.((....)).).))	-7.57 kcal/mol	33.3 °C
GCCGTACGAAAGTAGGC (((.(((....))))))	-33.6 kcal/mol	67.4 °C
GCGTGGGGAAACCTGCGC (((..((....))..)))	-37 kcal/mol	53.3 °C
GATCAGGGATCTGATC ((((((....))))))	-29.1 kcal/mol	57.1 °C
GTCCAAGGAAACCTGGAC (((((.(....).)))))	-27.7 kcal/mol	46.8 °C
GATCGCCAGTGCGATC ((((((....))))))	-34.9 kcal/mol	64.4 °C
GTAACCCGAAAGGGGTAC (((.(((....))).)))	-30.9 kcal/mol	57.6 °C
GTATCGAAAGATAC (((((....)))))	-25.1 kcal/mol	52.7 °C
GCCCGCGAAAGCGCCGGC ((((((....)))..)))	-17.5 kcal/mol	52.3 °C
GTGACGGGAAACCGTCGC (.(((((....))))).)	-24.8 kcal/mol	62.6 °C
GATCCATAAATGGATC ((((((....))))))	-47.5 kcal/mol	50.3 °C

Sequence	folding enthalpy [1]	Tm [2]
GCCATTGGAAACAGTGGC ((((.((....)).))))	-45.3 kcal/mol	50.7 °C
GTCGCCGGAAACAGCGAC (((((.(....).)))))	-44.9 kcal/mol	54.9 °C
GATCTTAGGGAAGATC ((((((....))))))	-26.3 kcal/mol	41.5 °C
GATCTTACTAAAGATC ((((((....))))))	-33 kcal/mol	43 °C
GTTCAGGGAAACCTGGAC ((.((((....)))).))	-29.6 kcal/mol	48.9 °C
GATCGTCGCAACGATC ((((((....))))))	-38.1 kcal/mol	56.2 °C
TCTTGGAAACAAGA (((((....)))))	-11.1 kcal/mol	35.7 °C
GCGACAGGTCGC ((((....))))	-27.1 kcal/mol	56.2 °C
GATCTCGCATGAGATC ((((((....))))))	-44.8 kcal/mol	61.6 °C
GCGGCCACCGC ((((...))))	-19.6 kcal/mol	59.5 °C
GGCGTGGGAAACCGTGCC (((..((....))..)))	-32.1 kcal/mol	49.1 °C
GTTATTGGAAACAATGAC ((.((((....)))).))	-32.5 kcal/mol	36.9 °C
GCAGGAGCGAAAGCTTGC (((..(((....))))))	-16.5 kcal/mol	44.2 °C
GACTCTGGAAACGGAGTC (((((.(....).)))))	-46.5 kcal/mol	50.3 °C
GCGCCTCGAAAGAGTCGC (((.(((....))).)))	-38.3 kcal/mol	58.7 °C
GATAGCACGAAAGTGATC (((..(((....))))))	-9.8 kcal/mol	28.4 °C
GGCGATCCGAAAGGAGCC (((..(((....))))))	-35.4 kcal/mol	53.9 °C
GGTGCCGAAAGGCACACC ((((((....)))..)))	-6.62 kcal/mol	58 °C
GCATCGCGAAAGCATTGC (((..((....))..)))	-13.1 kcal/mol	37.7 °C
GGGTTTGGAAACAAGCCC (((.(((....))).)))	-32.1 kcal/mol	52.7 °C
GCGACTGATCGC ((((....))))	-21.9 kcal/mol	46.8 °C
